From ChEMBL document CHEMBL4396920, “DL5050, a Selective Agonist for the Human Constitutive Androstane Receptor” (ACS Med Chem Lett, 2019)

Tests used:
[1] = target: T1, Nuclear receptor subfamily 1 group I member 3 (Homo sapiens, UniProt Q14994); experiment: Agonist activity at human CAR in human primary hepatocytes assessed as increase in CYP2B6 gene expression incubated for 24 hrs by RT-PCR analysis; type: cell-based
T1 sequence (Q14994 whole entry): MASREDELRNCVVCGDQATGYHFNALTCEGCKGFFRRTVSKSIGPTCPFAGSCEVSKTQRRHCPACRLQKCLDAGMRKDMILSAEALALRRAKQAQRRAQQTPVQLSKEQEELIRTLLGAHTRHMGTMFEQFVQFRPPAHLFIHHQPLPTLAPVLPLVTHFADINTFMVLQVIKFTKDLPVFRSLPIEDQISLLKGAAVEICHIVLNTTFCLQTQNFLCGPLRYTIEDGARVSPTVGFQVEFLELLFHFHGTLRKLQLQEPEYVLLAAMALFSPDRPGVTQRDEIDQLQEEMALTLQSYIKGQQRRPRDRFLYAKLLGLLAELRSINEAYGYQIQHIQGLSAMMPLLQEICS
Procedure, shortened: (§1)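 Hepatocytes from human liver donor HL-#151, treated with test compound at 0.5, 1 and 5 μM or vehicle; CITCO (0.5–5 μM), PB (1 mM) and RIF (10 μM) as references. CYP2B6 and CYP3A4 mRNA measured by RT-PCR and normalized to vehicle control. Mean ± SD of three independent experiments.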

[2] = target: T2, Nuclear receptor subfamily 1 group I member 2 (Homo sapiens, UniProt O75469); experiment: Agonist activity at human PXR in human primary hepatocytes assessed as slight increase in CYP3A4 gene expression at 0.5 to 5 uM incubated for 24 hrs by RT-PCR analysis; type: cell-based; procedure, shortened: as §1
T2 sequence (O75469 whole entry): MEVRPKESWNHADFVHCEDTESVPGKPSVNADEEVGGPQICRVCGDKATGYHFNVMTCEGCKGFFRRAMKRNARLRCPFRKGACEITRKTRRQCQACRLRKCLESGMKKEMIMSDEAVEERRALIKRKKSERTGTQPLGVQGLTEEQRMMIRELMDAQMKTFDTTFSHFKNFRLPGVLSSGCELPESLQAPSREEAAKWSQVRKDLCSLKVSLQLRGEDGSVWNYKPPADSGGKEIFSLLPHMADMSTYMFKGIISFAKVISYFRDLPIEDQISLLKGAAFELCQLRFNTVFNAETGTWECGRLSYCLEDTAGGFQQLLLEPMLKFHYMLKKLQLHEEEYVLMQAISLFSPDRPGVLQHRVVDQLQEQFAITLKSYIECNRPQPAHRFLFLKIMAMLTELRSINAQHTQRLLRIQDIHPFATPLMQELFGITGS

[3] = target: T1, Nuclear receptor subfamily 1 group I member 3; experiment: Agonist activity at human CAR in human primary hepatocytes assessed as slight increase in CYP2B6 level at 0.5 to 5 uM incubated for 72 hrs by Western blot analysis; type: cell-based
Procedure, shortened: (§2)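 Hepatocytes from liver donor #151, given the same treatments as the mRNA study. CYP2B6 and CYP3A4 protein detected by immunoblotting; representative blots.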

[4] = target: T1, Nuclear receptor subfamily 1 group I member 3; experiment: Agonist activity at human CAR transfected in human HepG2 cells cotransfected with CYP2B6 incubated for 23 hrs by luciferase reported gene assay; type: cell-based
Procedure, shortened: (§3)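 qHTS luciferase reporter assay in a double-stable HepG2-CYP2B6-hCAR line. EC50 and Emax (fold luciferase signal over vehicle/basal) derived by nonlinear regression; Emax/EC50 ratio computed from these. Mean ± SEM of at least three independent experiments in quadruplicate.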

[5] = target: T2, Nuclear receptor subfamily 1 group I member 2; experiment: Ratio of Emax to EC50 for agonist activity at human PXR transfected in human HepG2 cells cotransfected with CYP3A4 by luciferase reporter gene assay; type: cell-based
HepG2 [6] = experiment: Cytotoxicity against human HepG2 cells harbouring CYP2B6-hCAR gene assessed as cell viability at 92 uM incubated for 24 hrs by cell titer-Glo cell viability assay; type: ADME, cell-based; conditions: hepg2, 24 h
[7] = target: T1, Nuclear receptor subfamily 1 group I member 3; experiment: Ratio of Emax to EC50 for agonist activity at human CAR transfected in human HepG2 cells cotransfected with CYP2B6 by luciferase reporter gene assay; type: cell-based; procedure, shortened: as §3
[8] = target: T2, Nuclear receptor subfamily 1 group I member 2; experiment: Agonist activity at human PXR transfected in human HepG2 cells cotransfected with CYP3A4 incubated for 23 hrs by luciferase reporter gene assay; type: cell-based
HepG2 [9] = experiment: Cytotoxicity against human HepG2 cells harbouring CYP2B6-hCAR gene assessed as reduction in cell viability at >10 uM incubated for 24 hrs by cell titer-Glo cell viability assay; type: ADME, cell-based; conditions: hepg2, 24 h
[10] = target: T1, Nuclear receptor subfamily 1 group I member 3; experiment: Agonist activity at human CAR in human primary hepatocytes assessed as increase in CYP2B6 level incubated for 72 hrs by Western blot analysis; type: cell-based; procedure, shortened: as §2
[11] = target: T2, Nuclear receptor subfamily 1 group I member 2; experiment: Agonist activity at human PXR in human primary hepatocytes assessed as slight increase in CYP3A4 level at 0.5 to 5 uM incubated for 72 hrs by Western blot analysis; type: cell-based; procedure, shortened: as §2
[12] = target: T1, Nuclear receptor subfamily 1 group I member 3; experiment: Agonist activity at human CAR in human primary hepatocytes assessed as increase in CYP2B6 gene expression at 0.5 to 5 uM incubated for 24 hrs by RT-PCR analysis; type: cell-based; procedure, shortened: as §1
[13] = target: T2, Nuclear receptor subfamily 1 group I member 2; experiment: Agonist activity at human PXR in human primary hepatocytes assessed as increase in CYP3A4 gene expression at 1 mM incubated for 24 hrs by RT-PCR analysis; type: cell-based; conditions: 1000 µM
Procedure, shortened: (§4)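 Human primary hepatocytes from liver donor HL-#151 were treated with compound at 0.5, 1 or 5 μM, phenobarbital (1 mM), rifampicin (10 μM) or vehicle. CYP2B6 and CYP3A4 mRNA was measured by RT-PCR and normalized against vehicle control. Results are mean ± SD of three independent experiments.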

[14] = target: T1, Nuclear receptor subfamily 1 group I member 3; experiment: Agonist activity at human CAR in human primary hepatocytes assessed as increase in CYP2B6 gene expression at 1 mM incubated for 24 hrs by RT-PCR analysis; type: cell-based; conditions: 1000 µM; procedure, shortened: as §4

With `Clc1ccc(-c2nc3occn3c2/C=N/OCc2ccc(Cl)c(Cl)c2)cc1` the Activity [1] was “Dose-dependent effect”, the Activity [2] was “Active” and the Activity [3] was “Active”. The EC50 ([4]; read-out: EC50) was 410 nM, the Ratio [5] was 1.3 and the Activity (HepG2 [6]) was “Non-Toxic”. The Ratio [7] was 10 and the EC50 [8] was 1300 nM.
For `Clc1ccc(CO/N=C/c2c(-c3cccc4ccccc34)nc3sccn23)cc1Cl`, the Activity (HepG2 [9]) was “Toxic”, the EC50 ([4]; read-out: EC50) was 940 nM and the Ratio [7] was 2.3.
`Clc1ccc(CO/N=C/c2c(-c3ccc4ccccc4c3)nc3occn23)c(Cl)c1` was tested, and the Activity (HepG2 [9]) was “Toxic”, the EC50 ([4]; read-out: EC50) was 1500 nM and the Ratio [7] was 2.3.
With `FC(F)(F)c1ccc(CO/N=C/c2c(-c3ccc4ccccc4c3)nc3occn23)cc1` the EC50 ([4]; read-out: EC50) was 470 nM, the Ratio [5] was 0.85 and the Activity (HepG2 [6]) was “Non-Toxic”. For the same molecule, the Ratio [7] was 6 and the EC50 [8] was 2000 nM.
In the case of `CC(C)(C)c1ccc(-c2nc3sccn3c2/C=N/OCc2ccc(Cl)c(Cl)c2)cc1`, the Activity (HepG2 [9]) is reported as “Toxic”, the EC50 ([4]; read-out: EC50) is reported as 2400 nM and the Ratio [7] is reported as 0.83.
For `Clc1ccccc1CO/N=C/c1c(-c2ccc3ccccc3c2)nc2occn12`, the Activity (HepG2 [9]) was “Toxic”, the EC50 ([4]; read-out: EC50) was 1100 nM and the Ratio [7] was 3.5.
In the case of `FC(F)(F)c1ccc(-c2nc3sccn3c2/C=N/OCc2ccc(Cl)c(Cl)c2)cc1`, the Activity (HepG2 [9]) is reported as “Toxic”, the EC50 ([4]; read-out: EC50) is reported as 880 nM and the Ratio [7] is reported as 2.6.
With `Cc1ccc(-c2nc3sccn3c2/C=N/OCc2ccc(Cl)c(Cl)c2)cc1` the Activity (HepG2 [9]) was “Toxic”, the EC50 ([4]; read-out: EC50) was 490 nM and the Ratio [7] was 5.5.
`Clc1ccc(CO/N=C/c2c(-c3ccc(C4CCCCC4)cc3)nc3sccn23)cc1Cl` was tested, and the Activity (HepG2 [9]) was “Toxic”, the EC50 ([4]; read-out: EC50) was > 100000 nM and the Ratio [7] was < 0.03.
With `Clc1ccc(CO/N=C/c2c(-c3ccc4ccccc4c3)nc3sccn23)cc1Cl` the Activity (HepG2 [9]) was “Toxic”, the EC50 ([4]; read-out: EC50) was 380 nM and the Ratio [7] was 6.1.
In the case of `CC1(C)CCC(C)(C)c2cc(-c3nc4sccn4c3/C=N/OCc3ccc(Cl)c(Cl)c3)ccc21`, the Activity (HepG2 [9]) is reported as “Toxic”, the EC50 ([4]; hepg2) is reported as “Not Active” and the Ratio [5] is reported as 0.64. It also gave an EC50 [8] of 3600 nM.
In the case of `Clc1ccc(CO/N=C/c2c(-c3ccc4ccccc4c3)nc3occn23)cc1`, the Activity (HepG2 [9]) is reported as “Toxic”, the EC50 ([4]; read-out: EC50) is reported as 990 nM and the Ratio [7] is reported as 4.2.
For `Clc1ccc(CO/N=C/c2c(-c3ccccc3)nc3sccn23)cc1Cl`, the Activity (HepG2 [9]) was “Toxic”, the EC50 ([4]; read-out: EC50) was 580 nM and the Ratio [7] was 4.
In the case of `COc1ccc(-c2nc3sccn3c2/C=N/OCc2ccc(Cl)c(Cl)c2)cc1`, the Activity (HepG2 [9]) is reported as “Toxic”, the EC50 ([4]; read-out: EC50) is reported as 490 nM and the Ratio [7] is reported as 4.9.
For `Clc1ccc(CO/N=C/c2c(-c3ccc4ccccc4c3)nc3occn23)cc1Cl`, the Activity [10] was “Dose-dependent effect”, the Activity [11] was “Active” and the Activity [1] was “Dose-dependent effect”. The Activity [2] was “Active”, the EC50 ([4]; read-out: EC50) was 370 nM and the Ratio [5] was 0.37. The Activity (HepG2 [6]) was “Non-Toxic”, the Ratio [7] was 10 and the EC50 [8] was 5900 nM.
With `Clc1cccc(-c2nc3sccn3c2/C=N/OCc2ccc(Cl)c(Cl)c2)c1` the Activity (HepG2 [9]) was “Toxic”, the EC50 ([4]; read-out: EC50) was 1100 nM and the Ratio [7] was 2.1.
With `CC(C)c1ccc(-c2nc3sccn3c2/C=N/OCc2ccc(Cl)c(Cl)c2)cc1` the Activity (HepG2 [9]) was “Toxic”, the EC50 ([4]; read-out: EC50) was 590 nM and the Ratio [7] was 5.1.
With `Fc1c(F)c(F)c(CO/N=C/c2c(-c3ccc4ccccc4c3)nc3occn23)c(F)c1F` the Activity (HepG2 [9]) was “Toxic”, the EC50 ([4]; read-out: EC50) was 1700 nM and the Ratio [7] was 1.8.
`CC(C)(C)c1ccc(CO/N=C/c2c(-c3ccc4ccccc4c3)nc3occn23)cc1` was tested, and the Activity (HepG2 [9]) was “Toxic”, the EC50 ([4]; read-out: EC50) was 7900 nM and the Ratio [7] was 0.29.
For `Clc1ccc(CO/N=C/c2c(-c3ccc(-c4ccccc4)cc3)nc3sccn23)cc1Cl`, the Activity (HepG2 [9]) was “Toxic”, the EC50 ([4]; hepg2) was “Not Active” and the Ratio [5] was 0.06. For the same molecule, the EC50 [8] was 57000 nM.
In the case of `Clc1ccc(CO/N=C/c2c(-c3ccc(Br)cc3)nc3sccn23)cc1Cl`, the Activity (HepG2 [9]) is reported as “Toxic”, the EC50 ([4]; read-out: EC50) is reported as 480 nM and the Ratio [7] is reported as 5.
`Fc1ccc(-c2nc3sccn3c2/C=N/OCc2ccc(Cl)c(Cl)c2)cc1` was tested, and the Activity (HepG2 [9]) was “Toxic”, the EC50 ([4]; read-out: EC50) was 670 nM and the Ratio [7] was 3.9.
With `C(=N\OCc1ccccc1)/c1c(-c2ccc3ccccc3c2)nc2occn12` the EC50 ([4]; read-out: EC50) was 840 nM, the Ratio [5] was 1 and the Activity (HepG2 [6]) was “Non-Toxic”. The Ratio [7] was 5.2 and the EC50 [8] was 7300 nM.
`COc1ccc(CO/N=C/c2c(-c3ccc4ccccc4c3)nc3occn23)cc1` was tested, and the Activity (HepG2 [9]) was “Toxic”, the EC50 ([4]; read-out: EC50) was 4400 nM and the Ratio [7] was 0.75.
`CCc1nc2sccn2c1/C=N/OCc1ccc(Cl)c(Cl)c1` was tested, and the Activity (HepG2 [9]) was “Toxic”, the EC50 ([4]; read-out: EC50) was 2600 nM and the Ratio [7] was 1.4.
`C(=N\OC1Cc2ccccc2C1)/c1c(-c2ccc3ccccc3c2)nc2occn12` was tested, and the Activity (HepG2 [9]) was “Toxic”, the EC50 ([4]; read-out: EC50) was 980 nM and the Ratio [7] was 3.8.
For `N#Cc1ccc(-c2nc3sccn3c2/C=N/OCc2ccc(Cl)c(Cl)c2)cc1`, the Activity (HepG2 [9]) was “Toxic”, the EC50 ([4]; read-out: EC50) was 3400 nM and the Ratio [7] was 0.65.
In the case of `C(=N\OCc1ccc(Oc2ccccc2)cc1)/c1c(-c2ccc3ccccc3c2)nc2occn12`, the Activity (HepG2 [9]) is reported as “Toxic”, the EC50 ([4]; hepg2) is reported as “Not Active” and the Ratio [5] is reported as 1.6. It also gave an EC50 [8] of 1100 nM.
For `Clc1ccc(-c2nc3sccn3c2/C=N/OCc2ccc(Cl)c(Cl)c2)cc1`, the Activity [12] was “Active”, the Activity (HepG2 [9]) was “Toxic” and the EC50 [8] was 990 nM.
`CCC1(c2ccccc2)C(=O)NC(=O)NC1=O` [PHENOBARBITAL] was tested, and the Activity [13] was “Active” and the Activity [14] was “Active”.
